Measured values published in ChEMBL document CHEMBL1687819, “Identification and characterization of the multidrug resistance gene cfr in a Panton-Valentine leukocidin-positive sequence type 8 methicillin-resistant Staphylococcus aureus IVa (USA300) isolate” (2010).
≈ marks a conversion by molar mass, not a printed value.

Legend:
Format in all cases: functional
Staphylococcus aureus [1] = assay: Antibacterial activity against Staphylococcus aureus XU21-T1 harboring cfr-encoding conjugative pSCFS7 and fexA by broth microdilution method
Outline: (§1)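 Broth microdilution MICs per CLSI M07-A8 and M100-S20, run side by side on clinical MRSA isolate M05/0060, its plasmid-cured derivative M05/0060-C1, plasmid-free novobiocin-resistant recipient XU21 and transconjugant XU21-T1. Curing was by five serial 24 h passages in BHI broth at 43°C, 200 rpm. Transconjugants came from filter mating, selected on BHI agar with novobiocin 100 µg/ml plus chloramphenicol 30 µg/ml.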

Staphylococcus aureus [2] = assay: Antibacterial activity against methicillin-resistant Staphylococcus aureus M05/0060 harboring cfr-encoding conjugative pSCFS7 and fexA by broth microdilution method; outline: as §1
Staphylococcus aureus [3] = assay: Antibacterial activity against Staphylococcus aureus XU21 by broth microdilution method; outline: as §1
Staphylococcus aureus [4] = assay: Antibacterial activity against pSCFS7-deficient methicillin-resistant Staphylococcus aureus M05/0060-C1 by broth microdilution method; outline: as §1

Structure (SMILES): O=C(N[C@H](CO)[C@H](O)c1ccc([N+](=O)[O-])cc1)C(Cl)Cl [CHLORAMPHENICOL]
- MIC (Staphylococcus aureus [1]): 128 µg/mL (≈ 396 µM)
- MIC (Staphylococcus aureus [2]): 256 µg/mL (≈ 792 µM)
- MIC (Staphylococcus aureus [3]): 8 µg/mL (≈ 24.8 µM)
- MIC (Staphylococcus aureus [4]): 8 µg/mL (≈ 24.8 µM)

Structure (SMILES): CCC[C@@H]1C[C@@H](C(=O)N[C@@H]([C@H]2O[C@H](SC)[C@H](O)[C@@H](O)[C@H]2O)[C@H](C)Cl)N(C)C1 [CLINDAMYCIN]
- MIC (Staphylococcus aureus [1]): ≥ 128 µg/mL
- MIC (Staphylococcus aureus [2]): ≥ 128 µg/mL
- MIC (Staphylococcus aureus [3]): 0.25 µg/mL (≈ 0.588 µM)
- MIC (Staphylococcus aureus [4]): 0.25 µg/mL (≈ 0.588 µM)

Structure (SMILES): CC[C@H]1OC(=O)[C@H](C)[C@@H](O[C@H]2C[C@@](C)(OC)[C@@H](O)[C@H](C)O2)[C@H](C)[C@@H](O[C@@H]2O[C@H](C)C[C@H](N(C)C)[C@H]2O)[C@](C)(O)C[C@@H](C)C(=O)[C@H](C)[C@@H](O)[C@]1(C)O [ERYTHROMYCIN]
- MIC (Staphylococcus aureus [1]): 0.5 µg/mL (≈ 0.681 µM)
- MIC (Staphylococcus aureus [2]): ≥ 64 µg/mL
- MIC (Staphylococcus aureus [3]): 0.5 µg/mL (≈ 0.681 µM)
- MIC (Staphylococcus aureus [4]): ≥ 64 µg/mL

Structure (SMILES): CS(=O)(=O)c1ccc([C@@H](O)[C@@H](CF)NC(=O)C(Cl)Cl)cc1 [FLORFENICOL]
- MIC (Staphylococcus aureus [1]): 256 µg/mL (≈ 715 µM)
- MIC (Staphylococcus aureus [2]): 256 µg/mL (≈ 715 µM)
- MIC (Staphylococcus aureus [3]): 4 µg/mL (≈ 11.2 µM)
- MIC (Staphylococcus aureus [4]): 4 µg/mL (≈ 11.2 µM)

Structure (SMILES): CC(=O)NC[C@H]1CN(c2ccc(N3CCOCC3)c(F)c2)C(=O)O1 [LINEZOLID]
- MIC (Staphylococcus aureus [2]): 8 µg/mL (≈ 23.7 µM)
- MIC (Staphylococcus aureus [3]): 1 µg/mL (≈ 2.96 µM)
- MIC (Staphylococcus aureus [4]): 1 µg/mL (≈ 2.96 µM)

Structure (SMILES): Cc1onc(-c2ccccc2)c1C(=O)N[C@@H]1C(=O)N2[C@@H]1SC(C)(C)[C@@H]2C(=O)O [OXACILLIN]
- MIC (Staphylococcus aureus [1]): 0.12 µg/mL (≈ 0.299 µM)
- MIC (Staphylococcus aureus [2]): ≥ 32 µg/mL
- MIC (Staphylococcus aureus [3]): 0.12 µg/mL (≈ 0.299 µM)
- MIC (Staphylococcus aureus [4]): ≥ 32 µg/mL

Structure (SMILES): C=C[C@]1(C)C[C@@H](OC(=O)CSCCN(CC)CC)[C@]2(C)[C@H](C)CC[C@]3(CCC(=O)[C@H]32)[C@@H](C)[C@@H]1O [TIAMULIN]
- MIC (Staphylococcus aureus [1]): ≥ 128 µg/mL
- MIC (Staphylococcus aureus [2]): ≥ 128 µg/mL
- MIC (Staphylococcus aureus [3]): 1 µg/mL (≈ 2.03 µM)
- MIC (Staphylococcus aureus [4]): 1 µg/mL (≈ 2.03 µM)

Structure (SMILES): CC1=C\[C@@H](O)CC(=O)Cc2nc(co2)C(=O)N2CCC=C2C(=O)O[C@H](C(C)C)[C@H](C)/C=C/C(=O)NC\C=C\1 [VIRGINIAMYCIN FACTOR M1]
- MIC (Staphylococcus aureus [1]): 32 µg/mL (≈ 60.9 µM)
- MIC (Staphylococcus aureus [2]): 32 µg/mL (≈ 60.9 µM)
- MIC (Staphylococcus aureus [3]): 1 µg/mL (≈ 1.9 µM)
- MIC (Staphylococcus aureus [4]): 1 µg/mL (≈ 1.9 µM)
